Source: ChEMBL document CHEMBL1157765, “Synthesis of DOTA-conjugated multimeric [Tyr3]octreotide peptides via a combination of Cu(I)-catalyzed "click" cycloaddition and thio acid/sulfonyl azide "sulfo-click" amidation and their in vivo evaluation” (J Med Chem, 2010)

Experiments:
[1] = system: Liver; test: Biodistribution in liver of BALB/c mouse bearing rat AR42J cells at 0.37 MBq, iv after 6 hrs; assay type: ADME, organism-based, AR-42J; conditions: in vivo
Method in brief: (§1)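 AR42J tumor grown in right flank of male BALB/c nude mice (20-25 g, 6-8 weeks) by sc injection of 5 × 10⁶ cells; used after ~2 weeks at 4-6 mm diameter. Groups of five received 0.37 MBq (0.1 μg) ¹¹¹In-DOTA conjugate iv via tail vein (labeled in 0.25 M NH₄OAc pH 5.5, 95 °C, 15 min). Tissues dissected at 2, 6 or 24 h, weighed, γ-counted against 1% injected-activity standards; %ID/g, mean ± SD.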

[2] = system: Stomach; test: Biodistribution in stomach of BALB/c mouse bearing rat AR42J cells at 0.37 MBq, iv after 24 hrs; assay type: ADME, organism-based, AR-42J; conditions: in vivo; method in brief: as §1
[3] = system: Kidney; test: Biodistribution in kidney of BALB/c mouse bearing rat AR42J cells at 0.37 MBq, iv after 24 hrs; assay type: ADME, organism-based, AR-42J; conditions: in vivo; method in brief: as §1
[4] = system: Pancreas; test: Biodistribution in pancreas of BALB/c mouse bearing rat AR42J cells at 0.37 MBq, iv after 6 hrs; assay type: ADME, organism-based, AR-42J; conditions: in vivo; method in brief: as §1
[5] = system: Liver; test: Biodistribution in liver of BALB/c mouse bearing rat AR42J cells at 0.37 MBq, iv after 2 hrs under cold condition; assay type: ADME, organism-based, AR-42J; conditions: in vivo
Method in brief: (§2)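 Receptor block: groups of three AR42J tumor-bearing male BALB/c nude mice co-injected iv via tail vein with 0.37 MBq (0.1 μg) ¹¹¹In-DOTA conjugate plus 50 μg octreotide. Killed by CO₂/O₂ at 2 h; blood, tumor and tissues dissected, weighed and γ-counted against 1% injected-activity standards; %ID/g reported as mean ± SD.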

[6] = Biodistribution in adrenal gland of BALB/c mouse bearing rat AR42J cells at 0.37 MBq, iv after 24 hrs; assay type: ADME, organism-based, AR-42J; conditions: in vivo; method in brief: as §1
[7] = system: Pancreas; test: Biodistribution in pancreas of BALB/c mouse bearing rat AR42J cells at 0.37 MBq, iv after 2 hrs; assay type: ADME, organism-based, AR-42J; conditions: in vivo; method in brief: as §1
[8] = Biodistribution in tumor of BALB/c mouse bearing rat AR42J cells at 0.37 MBq, iv after 2 hrs; assay type: ADME, organism-based, Neoplasm, AR-42J; conditions: in vivo; method in brief: as §1
[9] = system: Blood; test: Biodistribution in blood of BALB/c mouse bearing rat AR42J cells at 0.37 MBq, iv after 2 hrs under cold condition; assay type: ADME, organism-based, AR-42J; conditions: in vivo; method in brief: as §2
[10] = Biodistribution in tumor of BALB/c mouse bearing rat AR42J cells at 0.37 MBq, iv after 6 hrs; assay type: ADME, organism-based, Neoplasm, AR-42J; conditions: in vivo; method in brief: as §1
[11] = system: Kidney; test: Biodistribution in kidney of BALB/c mouse bearing rat AR42J cells at 0.37 MBq, iv after 6 hrs; assay type: ADME, organism-based, AR-42J; conditions: in vivo; method in brief: as §1
[12] = system: Pancreas; test: Biodistribution in pancreas of BALB/c mouse bearing rat AR42J cells at 0.37 MBq, iv after 2 hrs under cold condition; assay type: ADME, organism-based, AR-42J; conditions: in vivo; method in brief: as §2
[13] = system: Kidney; test: Biodistribution in kidney of BALB/c mouse bearing rat AR42J cells at 0.37 MBq, iv after 2 hrs; assay type: ADME, organism-based, AR-42J; conditions: in vivo; method in brief: as §1
[14] = Biodistribution in adrenal gland of BALB/c mouse bearing rat AR42J cells at 0.37 MBq, iv after 6 hrs; assay type: ADME, organism-based, AR-42J; conditions: in vivo; method in brief: as §1
[15] = system: Kidney; test: Biodistribution in kidney of BALB/c mouse bearing rat AR42J cells at 0.37 MBq, iv after 2 hrs under cold condition; assay type: ADME, organism-based, AR-42J; conditions: in vivo; method in brief: as §2
[16] = system: Pancreas; test: Biodistribution in pancreas of BALB/c mouse bearing rat AR42J cells at 0.37 MBq, iv after 24 hrs; assay type: ADME, organism-based, AR-42J; conditions: in vivo; method in brief: as §1
[17] = system: Liver; test: Biodistribution in liver of BALB/c mouse bearing rat AR42J cells at 0.37 MBq, iv after 24 hrs; assay type: ADME, organism-based, AR-42J; conditions: in vivo; method in brief: as §1
[18] = Biodistribution in tumor of BALB/c mouse bearing rat AR42J cells at 0.37 MBq, iv after 2 hrs under cold condition; assay type: ADME, organism-based, Neoplasm, AR-42J; conditions: in vivo; method in brief: as §2
[19] = Biodistribution in tumor of BALB/c mouse bearing rat AR42J cells at 0.37 MBq, iv after 24 hrs; assay type: ADME, organism-based, Neoplasm, AR-42J; conditions: in vivo; method in brief: as §1
[20] = Biodistribution in adrenal gland of BALB/c mouse bearing rat AR42J cells at 0.37 MBq, iv after 2 hrs; assay type: ADME, organism-based, AR-42J; conditions: in vivo; method in brief: as §1
[21] = system: Liver; test: Biodistribution in liver of BALB/c mouse bearing rat AR42J cells at 0.37 MBq, iv after 2 hrs; assay type: ADME, organism-based, AR-42J; conditions: in vivo; method in brief: as §1
[22] = system: Blood; test: Biodistribution in blood of BALB/c mouse bearing rat AR42J cells at 0.37 MBq, iv after 24 hrs; assay type: ADME, organism-based, AR-42J; conditions: in vivo; method in brief: as §1
[23] = biological target: Somatostatin receptor type 2 (Rattus norvegicus, UniProt P30680); test: Displacement of [111In]DOTA0,Tyr3]octreotide from SSTR2 receptor in rat AR42J cells; assay type: cell-based, AR-42J
Chain of Somatostatin receptor type 2 (P30680 whole entry): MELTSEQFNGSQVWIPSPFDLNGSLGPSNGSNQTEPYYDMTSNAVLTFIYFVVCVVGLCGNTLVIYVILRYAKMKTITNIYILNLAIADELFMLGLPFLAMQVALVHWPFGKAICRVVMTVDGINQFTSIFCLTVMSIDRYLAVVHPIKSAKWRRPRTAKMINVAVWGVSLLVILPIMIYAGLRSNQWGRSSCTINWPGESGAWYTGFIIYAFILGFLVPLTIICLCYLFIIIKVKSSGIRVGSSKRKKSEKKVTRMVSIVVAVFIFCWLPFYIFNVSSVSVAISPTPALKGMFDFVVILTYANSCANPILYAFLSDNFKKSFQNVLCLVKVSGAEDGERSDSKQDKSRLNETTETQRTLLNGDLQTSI
Method in brief: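 AR42J cells (DMEM, 10% FCS, 37 °C, 5% CO₂) seeded 8 × 10⁵/well and grown to confluence, washed with DMEM + 0.1% BSA. Incubated 3 h at 37 °C with [¹¹¹In-DOTA⁰,Tyr³]octreotide tracer (40 000 dpm) and unlabeled peptide at 0.1-300 nM. Washed twice; cell-bound activity γ-counted. IC₅₀ from fitted sigmoidal displacement curves with 95% CI.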

[24] = system: Stomach; test: Biodistribution in stomach of BALB/c mouse bearing rat AR42J cells at 0.37 MBq, iv after 2 hrs under cold condition; assay type: ADME, organism-based, AR-42J; conditions: in vivo; method in brief: as §2
[25] = system: Stomach; test: Biodistribution in stomach of BALB/c mouse bearing rat AR42J cells at 0.37 MBq, iv after 6 hrs; assay type: ADME, organism-based, AR-42J; conditions: in vivo; method in brief: as §1
[26] = system: Blood; test: Biodistribution in blood of BALB/c mouse bearing rat AR42J cells at 0.37 MBq, iv after 2 hrs; assay type: ADME, organism-based, AR-42J; conditions: in vivo; method in brief: as §1
[27] = Octanol-water partition coefficient, log D at pH 7.4; assay type: physicochemical
Method in brief: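 ¹¹¹In-labeled conjugate (~148 kBq) in PBS pH 7.4 mixed 1:1 with n-octanol and shaken 2 min. Phases separated by centrifugation (5 min, 250g); triplicate aliquots of each layer γ-counted. log D = log₁₀(octanol counts/aqueous counts), from at least two independent experiments.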

[28] = Biodistribution in adrenal gland of BALB/c mouse bearing rat AR42J cells at 0.37 MBq, iv after 2 hrs under cold condition; assay type: ADME, organism-based, AR-42J; conditions: in vivo; method in brief: as §2
[29] = system: Stomach; test: Biodistribution in stomach of BALB/c mouse bearing rat AR42J cells at 0.37 MBq, iv after 2 hrs; assay type: ADME, organism-based, AR-42J; conditions: in vivo; method in brief: as §1
[30] = system: Blood; test: Biodistribution in blood of BALB/c mouse bearing rat AR42J cells at 0.37 MBq, iv after 6 hrs; assay type: ADME, organism-based, AR-42J; conditions: in vivo; method in brief: as §1

Compound	Drug uptake [1] [% ID/g]	Drug uptake [2] [% ID/g]	Drug uptake [3] [% ID/g]	Drug uptake [4] [% ID/g]	Drug uptake [5] [% ID/g]	Drug uptake [6] [% ID/g]	Drug uptake [7] [% ID/g]	Drug uptake [8] [% ID/g]	Drug uptake [9] [% ID/g]	Drug uptake [10] [% ID/g]	Drug uptake [11] [% ID/g]	Drug uptake [12] [% ID/g]	Drug uptake [13] [% ID/g]	Drug uptake [14] [% ID/g]	Drug uptake [15] [% ID/g]	Drug uptake [16] [% ID/g]	Drug uptake [17] [% ID/g]	Drug uptake [18] [% ID/g]	Drug uptake [19] [% ID/g]	logD [27]	other results
C[C@@H](O)[C@@H]1NC(=O)[C@H](CCCCN)NC(=O)[C@@H](Cc2c[nH]c3ccccc23)NC(=O)[C@H](Cc2ccc(O)cc2)NC(=O)[C@@H](NC(=O)[C@@H](Cc2ccccc2)NC(=O)CCCCCn2cc(COc3cccc(C(=O)NS(=O)(=O)CCNC(=O)CN4CCN(CC(=O)O)CCN(CC(=O)O)CCN(CC(=O)O)CC4)c3)nn2)CSSC[C@@H](C(=O)N[C@H](CO)[C@@H](C)O)NC1=O	0.22	2.83	2.53	0.63	3.61	0.63	2.92	42.33	3.46	21.32	10.96	1.07	54.19	0.78	62.74	0.17	0.09	4.82	10.75	-2.2	Drug uptake [20]: 1.86 % ID/g; Drug uptake [21]: 0.52 % ID/g; Drug uptake [22]: 0.04 % ID/g; IC50 [23]: 1.32 nM; Drug uptake [24]: 2.16 % ID/g; Drug uptake [25]: 6.11 % ID/g; Drug uptake [26]: 0.27 % ID/g; Drug uptake [28]: 2.38 % ID/g; Drug uptake [29]: 7.54 % ID/g; Drug uptake [30]: 0.13 % ID/g
C[C@@H](O)[C@@H]1NC(=O)[C@H](CCCCN)NC(=O)[C@@H](Cc2c[nH]c3ccccc23)NC(=O)[C@H](Cc2ccc(O)cc2)NC(=O)[C@@H](NC(=O)[C@@H](Cc2ccccc2)NC(=O)CCCCCn2cc(COc3cc(OCc4cn(CCCCCC(=O)N[C@H](Cc5ccccc5)C(=O)N[C@H]5CSSC[C@@H](C(=O)N[C@H](CO)[C@@H](C)O)NC(=O)[C@H]([C@@H](C)O)NC(=O)[C@H](CCCCN)NC(=O)[C@@H](Cc6c[nH]c7ccccc67)NC(=O)[C@H](Cc6ccc(O)cc6)NC5=O)nn4)cc(C(=O)NS(=O)(=O)CCNC(=O)CN4CCN(CC(=O)O)CCN(CC(=O)O)CCN(CC(=O)O)CC4)c3)nn2)CSSC[C@@H](C(=O)N[C@H](CO)[C@@H](C)O)NC1=O	14.92	2.97	11.74	1.69	22.67	1.27	2.96	25.31	2.31	30.91	65.61	1.18	92.2	2.49	57.78	0.36	5.54	5.55	12.14	-1.79	Drug uptake [20]: 2.69 % ID/g; Drug uptake [21]: 18.67 % ID/g; Drug uptake [22]: 0.17 % ID/g; IC50 [23]: 2.45 nM; Drug uptake [24]: 3.46 % ID/g; Drug uptake [25]: 7.78 % ID/g; Drug uptake [26]: 1.52 % ID/g; Drug uptake [28]: 1.56 % ID/g; Drug uptake [29]: 10.21 % ID/g; Drug uptake [30]: 0.86 % ID/g
C[C@@H](O)[C@@H]1NC(=O)[C@H](CCCCN)NC(=O)[C@@H](Cc2c[nH]c3ccccc23)NC(=O)[C@H](Cc2ccc(O)cc2)NC(=O)[C@@H](NC(=O)[C@@H](Cc2ccccc2)NC(=O)CCCCCn2cc(CO)nn2)CSSC[C@@H](C(=O)N[C@H](CO)[C@@H](C)O)NC1=O																				-3.59	
